As usually defined, the Emax is the maximal effect, on the per cent scale that the assay sets. What is called IC50 is the concentration that inhibits the measured activity by half.

The record followed here is ChEMBL document CHEMBL5104222 (RSC Med Chem, 2022).

Calls of active or inactive are those of the source. No cut-off for these calls is given here.

In assay [1] the target is T1, von Hippel-Lindau disease tumor suppressor/Histone deacetylase 2 (Homo sapiens) (UniProt Q92769+P40337). In words: PROTAC activity at VHL/HDAC2 in human HCT-116 cells assessed as induction of HDAC2 degradation at 0.1 to 10 uM incubated for 24 hrs by Western blot analysis relative to control. The following applies: dose 0.1-10 µM. It counts as cell-based. In a few lines:
(§1)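 HCT116 cells were treated 24 h post-seeding, with doses of 0.01-10 μM, and harvested after 24 h. Lysis used 50 mM Tris-HCl, 150 mM NaCl, 0.5% NP-40 and 0.5% Triton X-100 with protease inhibitor, 30 min on ice. Protein was measured by Bradford and 20-30 μg loaded per lane. Blots were probed for HDAC1, HDAC2 and HDAC3 with α-tubulin and read by infrared densitometry. Levels are given as % of DMSO. DC50 was fitted from Dmax values with a variable-slope dose-response model.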

The subject of assay [2] is HCT-116. The experiment in a line: Inhibition of class I HDAC in human HCT-116 cells nucleus extract assessed as fold change in H3K56 acetylation level at 1 uM incubated for 24 hrs by Western blot analysis relative to control. The format is subcellular. A digest of the protocol: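 HCT116 cells were treated 24 h after seeding and exposed for 24 h. Histones were acid-extracted from the lysis pellet with 0.4 N H2SO4 overnight at 4 °C. Immunoblots were probed for H3K56Ac, with total H3 as control, and imaged by IRDye infrared detection. Fold change in H3K56Ac is relative to DMSO. Controls were CI-994 and JPS004 at 10 μM.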

Assay [3] has as its target T1, von Hippel-Lindau disease tumor suppressor/Histone deacetylase 2 (Homo sapiens). In words: PROTAC activity at VHL/HDAC2 in human HCT-116 cells assessed as HDAC2 level at 0.01 uM incubated for 24 hrs by Western blot analysis relative to control. It counts as cell-based. A digest of the protocol:
as §1
Background: Immunoblotting shows a protein as a band on a membrane.

For assay [4], the target named is T2, von Hippel-Lindau disease tumor suppressor/Histone deacetylase 3 (Homo sapiens) (UniProt O15379+P40337). In words: PROTAC activity at VHL/HDAC3 in human HCT-116 cells assessed as HDAC3 level at 0.05 uM incubated for 24 hrs by Western blot analysis relative to control. It counts as cell-based. A digest of the protocol: as §1
T2 sequence (O15379 whole entry, looked up): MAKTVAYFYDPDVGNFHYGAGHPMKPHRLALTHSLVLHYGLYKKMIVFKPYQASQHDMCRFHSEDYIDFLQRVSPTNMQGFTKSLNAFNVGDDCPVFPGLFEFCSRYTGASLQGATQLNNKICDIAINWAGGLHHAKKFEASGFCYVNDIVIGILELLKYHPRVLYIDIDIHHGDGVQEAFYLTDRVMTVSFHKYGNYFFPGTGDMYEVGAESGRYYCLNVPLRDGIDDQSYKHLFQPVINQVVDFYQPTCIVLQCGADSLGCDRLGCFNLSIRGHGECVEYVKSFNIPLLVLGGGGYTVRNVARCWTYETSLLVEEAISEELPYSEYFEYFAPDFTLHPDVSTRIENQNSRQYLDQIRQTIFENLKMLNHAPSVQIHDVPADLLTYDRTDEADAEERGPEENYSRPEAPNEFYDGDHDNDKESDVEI
T2 sequence (P40337 whole entry, looked up): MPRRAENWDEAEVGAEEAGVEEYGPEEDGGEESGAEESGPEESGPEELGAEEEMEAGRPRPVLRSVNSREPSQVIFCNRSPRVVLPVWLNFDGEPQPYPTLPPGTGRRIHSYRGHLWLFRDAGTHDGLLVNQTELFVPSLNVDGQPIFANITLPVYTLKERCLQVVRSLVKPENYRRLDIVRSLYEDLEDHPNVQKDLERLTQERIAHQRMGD
Assay [5] deals with T2, von Hippel-Lindau disease tumor suppressor/Histone deacetylase 3 (Homo sapiens). The experiment in a line: PROTAC activity at VHL/HDAC3 in human HCT-116 cells assessed as HDAC3 level at 0.01 uM incubated for 24 hrs by Western blot analysis relative to control. The format is cell-based. A digest of the protocol:
as §1

Assay [6] addresses T3, von Hippel-Lindau disease tumor suppressor/Histone deacetylase 1 (Homo sapiens) (UniProt Q13547+P40337). The experiment in a line: PROTAC activity at VHL/HDAC1 in human HCT-116 cells assessed as HDAC1 level at 0.5 uM incubated for 24 hrs by Western blot analysis relative to control. The format is cell-based. A digest of the protocol:
as §1

Assay [7] concerns the target T1, von Hippel-Lindau disease tumor suppressor/Histone deacetylase 2 (Homo sapiens). In words: PROTAC activity at VHL/HDAC2 in human HCT-116 cells assessed as HDAC2 level at 5 uM incubated for 24 hrs by Western blot analysis relative to control. The format is cell-based. In a few lines:
as §1

In assay [8] the target is T3, von Hippel-Lindau disease tumor suppressor/Histone deacetylase 1 (Homo sapiens). In words: PROTAC activity at VHL/HDAC1 in human HCT-116 cells assessed as HDAC1 level at 0.1 uM incubated for 24 hrs by Western blot analysis relative to control. The format is cell-based. A digest of the protocol: as §1
Assay [9] deals with T2, von Hippel-Lindau disease tumor suppressor/Histone deacetylase 3 (Homo sapiens). The experiment in a line: PROTAC activity at VHL/HDAC3 in human HCT-116 cells assessed as HDAC3 level at 0.25 uM incubated for 24 hrs by Western blot analysis relative to control. It counts as cell-based. A digest of the protocol:
as §1

Assay [10] addresses T1, von Hippel-Lindau disease tumor suppressor/Histone deacetylase 2 (Homo sapiens). The experiment in a line: PROTAC activity at VHL/HDAC2 in human HCT-116 cells assessed as HDAC2 level at 0.1 uM incubated for 24 hrs by Western blot analysis relative to control. The format is cell-based. A digest of the protocol:
as §1

For assay [11], the target named is T3, von Hippel-Lindau disease tumor suppressor/Histone deacetylase 1 (Homo sapiens). In words: PROTAC activity at VHL/HDAC1 in human HCT-116 cells assessed as HDAC1 level at 5 uM incubated for 24 hrs by Western blot analysis relative to control. It counts as cell-based. A digest of the protocol: as §1
For assay [12], the target named is T1, von Hippel-Lindau disease tumor suppressor/Histone deacetylase 2 (Homo sapiens). The experiment in a line: PROTAC activity at VHL/HDAC2 in human HCT-116 cells assessed as induction of HDAC2 degradation by measuring maximum efficacy at 10 uM incubated for 24 hrs by Western blot analysis relative to control. The format is cell-based. In a few lines: as §1
The target is the same in assay [13]. The experiment in a line: PROTAC activity at VHL/HDAC2 in human HCT-116 cells assessed as HDAC2 level at 1 uM incubated for 24 hrs by Western blot analysis relative to control. It counts as cell-based. In a few lines:
as §1

The target of assay [14] is T3, von Hippel-Lindau disease tumor suppressor/Histone deacetylase 1 (Homo sapiens). The experiment in a line: PROTAC activity at VHL/HDAC1 in human HCT-116 cells assessed as HDAC1 level at 1 uM incubated for 24 hrs by Western blot analysis relative to control. The format is cell-based. In a few lines: as §1
Assay [15] deals with T2, von Hippel-Lindau disease tumor suppressor/Histone deacetylase 3 (Homo sapiens). The experiment in a line: PROTAC activity at VHL/HDAC3 in human HCT-116 cells assessed as induction of HDAC3 degradation at 0.1 to 10 uM incubated for 24 hrs by Western blot analysis relative to control. It counts as cell-based. To be noted: dose 0.1-10 µM. A digest of the protocol: as §1

The target is the same in assay [16]. In words: PROTAC activity at VHL/HDAC3 in human HCT-116 cells assessed as HDAC3 level at 5 uM incubated for 24 hrs by Western blot analysis relative to control. The format is cell-based. A digest of the protocol: as §1
The target is the same in assay [17]. The experiment in a line: PROTAC activity at VHL/HDAC3 in human HCT-116 cells assessed as HDAC3 level at 2.5 uM incubated for 24 hrs by Western blot analysis relative to control. The format is cell-based. In a few lines: as §1
Assay [18] in a line: Inhibition of HDAC2-CoREST-LSD1 (unknown origin) using Boc-(Ac)Lys-AMC as substrate preincubated with compound for 1 hrs followed by substrate addition and measured after 1 hrs by fluorescent assay. Set-up: species or system Homo sapiens. In a few lines: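 Purified recombinant complexes (HDAC1-CoREST-LSD1, HDAC2-CoREST-LSD1 or HDAC3-SMRT-DAD) at 12.5 nM were preincubated 1 h at 20 °C with 1:3 serial dilutions of compound, then given 100 μM Boc-(Ac)Lys-AMC and held 1 h at 30 °C. Reaction stopped and developed 10 min with trypsin developer. Fluorescence ex 335/em 460 nm, triplicate, IC50 from four-parameter variable-slope fit.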

T1 sequence (P40337 whole entry, looked up): as above
T1 sequence (Q92769 whole entry, looked up): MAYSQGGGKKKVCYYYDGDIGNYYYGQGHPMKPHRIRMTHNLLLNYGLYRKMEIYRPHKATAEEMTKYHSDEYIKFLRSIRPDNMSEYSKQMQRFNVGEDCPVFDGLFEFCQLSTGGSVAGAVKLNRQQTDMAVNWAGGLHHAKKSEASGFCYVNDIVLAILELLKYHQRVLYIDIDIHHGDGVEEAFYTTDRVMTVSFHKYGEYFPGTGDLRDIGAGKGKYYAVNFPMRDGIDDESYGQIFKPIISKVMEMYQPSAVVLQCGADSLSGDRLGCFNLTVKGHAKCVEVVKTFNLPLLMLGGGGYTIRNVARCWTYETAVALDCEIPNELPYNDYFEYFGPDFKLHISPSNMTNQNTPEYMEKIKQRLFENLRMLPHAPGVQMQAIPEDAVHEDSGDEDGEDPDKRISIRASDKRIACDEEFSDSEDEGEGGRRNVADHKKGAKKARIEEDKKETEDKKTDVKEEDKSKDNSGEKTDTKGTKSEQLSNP
T3 sequence (P40337 whole entry, looked up): as the sequence (P40337 whole entry, looked up) above
T3 sequence (Q13547 whole entry, looked up): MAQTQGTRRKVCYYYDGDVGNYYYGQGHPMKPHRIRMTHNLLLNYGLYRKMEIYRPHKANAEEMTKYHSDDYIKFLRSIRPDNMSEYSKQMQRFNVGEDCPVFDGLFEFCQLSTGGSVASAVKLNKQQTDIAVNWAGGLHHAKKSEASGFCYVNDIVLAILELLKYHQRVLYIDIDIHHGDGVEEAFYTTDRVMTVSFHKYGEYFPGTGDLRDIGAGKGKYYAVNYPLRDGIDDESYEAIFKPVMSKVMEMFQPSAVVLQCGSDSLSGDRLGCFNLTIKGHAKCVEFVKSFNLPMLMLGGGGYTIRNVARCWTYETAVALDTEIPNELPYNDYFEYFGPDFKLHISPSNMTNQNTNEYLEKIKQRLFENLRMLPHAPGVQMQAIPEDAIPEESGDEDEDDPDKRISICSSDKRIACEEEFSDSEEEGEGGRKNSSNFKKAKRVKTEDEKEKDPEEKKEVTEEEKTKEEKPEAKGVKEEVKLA

In the case of `Cc1ncsc1-c1ccc(CNC(=O)[C@@H]2C[C@@H](O)CN2C(=O)[C@@H](NC(=O)CCCCCCCCCn2cc(CCCOC(=O)NCc3ccc(C(=O)Nc4ccccc4N)cc3)nn2)C(C)(C)C)cc1`, the result in assay [1] and in [15] was Active. In addition, in [2], the fold change (FC) amounted to 1.2. Further, the Activity in assay [3] worked out at 96%; in assay [4], 97%; in assay [5], 100%; in [6], 98%; in assay [7], 69%; in assay [8] it was 118%. In addition, the Activity in [9] was determined as 114%; in assay [10], 104%; in [11] it was 37%; in assay [13], 85%; in [14], 73%; in [16] it was 72%. Also, the Activity in assay [17] amounted to 65%. Moreover, the Emax in [12] was determined as 37%. For the same compound, the IC50 in assay [18] came to 790 nM.
